In ChEMBL document CHEMBL4020839, “Class I HDAC Inhibitors Display Different Antitumor Mechanism in Leukemia and Prostatic Cancer Cells Depending on Their p53 Status” (J Med Chem, 2018):
Active and inactive are the calls of the source. The calls are words filed in the database; no cut-off is given here.

How the values were obtained:
[1] = molecular target: T1, Histone deacetylase 2 (Homo sapiens, UniProt Q92769); assay: Inhibition of full length recombinant human C-terminal FLAG/His-tagged HDAC2 expressed in baculovirus expression system using Boc-Lys(acetyl)-AMC as substrate preincubated for 15 mins followed by substrate addition measured after 2 hrs by fluorescence assay
Outline: (§1)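 Recombinant HDAC2 preincubated with serial compound dilutions at 30 °C for 15, 30, 60 or 90 min. Boc-Lys(acetyl)-AMC added and reaction run 2 h at 30 °C, then stopped with trypsin/TSA developer. Fluorescence read at 360/460 nm; IC50 from variable-slope fit of control-normalized inhibition.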

[2] = molecular target: T2, Histone deacetylase 1 (Homo sapiens, UniProt Q13547); assay: Inhibition of full length recombinant human C-terminal FLAG/His-tagged HDAC1 expressed in baculovirus expression system using Boc-Lys(acetyl)-AMC as substrate preincubated for 90 mins followed by substrate addition measured after 2 hrs by fluorescence assay
Outline: (§2)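 Recombinant HDAC1 was preincubated with serially diluted inhibitor at 30 °C for the stated time. Boc-Lys(acetyl)-AMC was then added and the reaction ran 2 h at 30 °C. It was stopped with a trypsin/trichostatin A developer, and fluorescence was read 30 min later (ex 360/em 460 nm). Inhibition was taken relative to control wells, and IC50 came from a variable-slope log(inhibitor)–normalized response fit.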

[3] = molecular target: T2, Histone deacetylase 1; assay: Inhibition of full length recombinant human C-terminal FLAG/His-tagged HDAC1 expressed in baculovirus expression system using Boc-Lys(acetyl)-AMC as substrate preincubated for 15 mins followed by substrate addition measured after 2 hrs by fluorescence assay; outline: as §2
[4] = molecular target: T1, Histone deacetylase 2; assay: Inhibition of full length recombinant human C-terminal FLAG/His-tagged HDAC2 expressed in baculovirus expression system using Boc-Lys(acetyl)-AMC as substrate preincubated for 60 mins followed by substrate addition measured after 2 hrs by fluorescence assay; outline: as §1
[5] = molecular target: T1, Histone deacetylase 2; assay: Inhibition of full length recombinant human C-terminal FLAG/His-tagged HDAC2 expressed in baculovirus expression system using Boc-Lys(acetyl)-AMC as substrate preincubated for 30 mins followed by substrate addition measured after 2 hrs by fluorescence assay; outline: as §1
[6] = molecular target: T1, Histone deacetylase 2; assay: Inhibition of full length recombinant human C-terminal FLAG/His-tagged HDAC2 expressed in baculovirus expression system using Boc-Lys(acetyl)-AMC as substrate preincubated for 90 mins followed by substrate addition measured after 2 hrs by fluorescence assay; outline: as §1
[7] = molecular target: T3, Protein deacetylase HDAC6 (Homo sapiens, UniProt Q9UBN7); assay: Inhibition of HDAC6 (unknown origin) using Boc-Lys(acetyl)-AMC as substrate preincubated for 1 hr followed by substrate addition measured after 2 hrs by fluorescence assay
T3 sequence (Q9UBN7 whole entry): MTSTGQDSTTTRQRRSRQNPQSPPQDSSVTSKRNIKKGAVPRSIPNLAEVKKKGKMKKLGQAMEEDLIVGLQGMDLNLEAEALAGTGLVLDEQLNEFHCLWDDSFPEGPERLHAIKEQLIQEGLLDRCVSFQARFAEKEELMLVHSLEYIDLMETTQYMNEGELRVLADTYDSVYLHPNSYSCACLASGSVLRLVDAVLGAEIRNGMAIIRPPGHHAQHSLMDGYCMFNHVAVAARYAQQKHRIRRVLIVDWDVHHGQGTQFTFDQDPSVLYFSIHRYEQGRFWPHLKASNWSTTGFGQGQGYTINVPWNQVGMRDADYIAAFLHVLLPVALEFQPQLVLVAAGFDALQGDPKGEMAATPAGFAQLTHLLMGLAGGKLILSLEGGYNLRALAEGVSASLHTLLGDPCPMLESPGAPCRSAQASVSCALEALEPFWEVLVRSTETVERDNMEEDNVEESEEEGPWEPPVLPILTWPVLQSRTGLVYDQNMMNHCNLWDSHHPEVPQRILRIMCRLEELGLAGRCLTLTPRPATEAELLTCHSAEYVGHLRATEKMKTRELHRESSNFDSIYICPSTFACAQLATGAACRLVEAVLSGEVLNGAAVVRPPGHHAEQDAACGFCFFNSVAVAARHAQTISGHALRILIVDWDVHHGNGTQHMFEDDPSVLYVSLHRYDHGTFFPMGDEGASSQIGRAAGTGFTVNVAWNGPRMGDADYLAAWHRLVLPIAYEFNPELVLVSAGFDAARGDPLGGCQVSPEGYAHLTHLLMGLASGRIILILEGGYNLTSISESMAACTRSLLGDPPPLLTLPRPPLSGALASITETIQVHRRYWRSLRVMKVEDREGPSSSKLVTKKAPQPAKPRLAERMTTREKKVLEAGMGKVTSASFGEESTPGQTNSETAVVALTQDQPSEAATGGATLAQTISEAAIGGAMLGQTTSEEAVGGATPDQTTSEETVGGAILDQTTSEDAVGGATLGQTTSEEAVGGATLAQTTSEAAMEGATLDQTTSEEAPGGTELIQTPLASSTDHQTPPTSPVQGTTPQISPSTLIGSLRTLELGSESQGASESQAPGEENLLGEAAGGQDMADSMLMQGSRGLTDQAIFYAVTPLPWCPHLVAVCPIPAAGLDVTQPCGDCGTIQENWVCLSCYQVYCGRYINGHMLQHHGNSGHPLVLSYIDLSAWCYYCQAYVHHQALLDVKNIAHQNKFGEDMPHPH
Outline: (§3)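 Recombinant HDAC incubated with serial compound dilutions at 30 °C for 1 h. Reaction run 2 h at 30 °C, stopped with developer containing trypsin and TSA. Fluorescence read after 30 min at 360/460 nm. Inhibition relative to control wells; IC50 from variable-slope fit.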

[8] = molecular target: T2, Histone deacetylase 1; assay: Inhibition of full length recombinant human C-terminal FLAG/His-tagged HDAC1 expressed in baculovirus expression system using Boc-Lys(acetyl)-AMC as substrate preincubated for 60 mins followed by substrate addition measured after 2 hrs by fluorescence assay; outline: as §2
[9] = molecular target: T2, Histone deacetylase 1; assay: Inhibition of full length recombinant human C-terminal FLAG/His-tagged HDAC1 expressed in baculovirus expression system using Boc-Lys(acetyl)-AMC as substrate preincubated for 1 hr followed by substrate addition measured after 2 hrs by fluorescence assay; outline: as §3
[10] = molecular target: Histone deacetylase 3/Nuclear receptor corepressor 2 (HDAC3/NCoR2) (Homo sapiens) (UniProt O15379+Q9Y618); assay: Mixed-type inhibition of full length recombinant human C-terminal His-tagged HDAC3/N-terminal GST-tagged NCOR2 co-expressed in baculovirus expression system using Boc-Lys(acetyl)-AMC as substrate preincubated for 2 hrs followed by substrate addition measured after 2 hrs by Lineweaver-Burk plot analysis
Outline: (§4)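 Recombinant human HDAC2 or HDAC3 incubated 2 h at 30 °C with inhibitor at several concentrations in HDAC buffer. Serially diluted Boc-Lys(acetyl)-AMC added for 2 h, then quenched with 5 mg/mL trypsin and 1 μM TSA. Fluorescence read at 360/460 nm. Vmax and Km from Michaelis–Menten fits, shown as Lineweaver–Burk plots.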

[11] = molecular target: T1, Histone deacetylase 2; assay: Mixed-type inhibition of full length recombinant human C-terminal FLAG/His-tagged HDAC2 expressed in baculovirus expression system using Boc-Lys(acetyl)-AMC as substrate preincubated for 2 hrs followed by substrate addition measured after 2 hrs by Lineweaver-Burk plot analysis; outline: as §4
[12] = molecular target: T1, Histone deacetylase 2; assay: Inhibition of full length recombinant human C-terminal FLAG/His-tagged HDAC2 expressed in baculovirus expression system using Boc-Lys(acetyl)-AMC as substrate preincubated for 1 hr followed by substrate addition measured after 2 hrs by fluorescence assay; outline: as §3
[13] = molecular target: T4, Histone deacetylase 3/Nuclear receptor corepressor 2 (HDAC3/NCoR2) (Homo sapiens, UniProt O15379); assay: Inhibition of full length recombinant human C-terminal His-tagged HDAC3/N-terminal GST-tagged NCOR2 co-expressed in baculovirus expression system using Boc-Lys(acetyl)-AMC as substrate preincubated for 1 hr followed by substrate addition measured after 2 hrs by fluorescence assay; outline: as §3
[14] = system: MV4-11; assay: Downregulation of HDAC6 protein expression in human MV4-11 cells at 5 uM after 24 hrs by Western blot analysis; type: functional, cell-based
Outline: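 MV4-11 cells treated 24 h at 0.25, 0.5, 1 and 2 μM, with 5 μM SAHA as reference. RIPA lysates normalized by BCA, run on 4–12% Bis-Tris gels, probed with primary antibodies at 1/1000 overnight at 4 °C. HDAC6 and acetylated histones/tubulin detected; actin as loading control. Representative of n = 2.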

[15] = system: MV4-11; assay: Antiproliferative activity against human MV4-11 cells after 48 hrs by CellTiter-Blue assay; type: functional, cell-based; conditions: MV4-11, 48 h
[16] = molecular target: T4, Histone deacetylase 3/Nuclear receptor corepressor 2 (HDAC3/NCoR2); assay: Inhibition of full length recombinant human C-terminal His-tagged HDAC3/N-terminal GST-tagged NCOR2 co-expressed in baculovirus expression system using Boc-Lys(acetyl)-AMC as substrate preincubated for 90 mins followed by substrate addition measured after 2 hrs by fluorescence assay
[17] = molecular target: T2, Histone deacetylase 1; assay: Inhibition of full length recombinant human C-terminal FLAG/His-tagged HDAC1 expressed in baculovirus expression system using Boc-Lys(acetyl)-AMC as substrate preincubated for 30 mins followed by substrate addition measured after 2 hrs by fluorescence assay
[18] = molecular target: T4, Histone deacetylase 3/Nuclear receptor corepressor 2 (HDAC3/NCoR2); assay: Inhibition of full length recombinant human C-terminal His-tagged HDAC3/N-terminal GST-tagged NCOR2 co-expressed in baculovirus expression system using Boc-Lys(acetyl)-AMC as substrate preincubated for 15 mins followed by substrate addition measured after 2 hrs by fluorescence assay
[19] = molecular target: T4, Histone deacetylase 3/Nuclear receptor corepressor 2 (HDAC3/NCoR2); assay: Inhibition of full length recombinant human C-terminal His-tagged HDAC3/N-terminal GST-tagged NCOR2 co-expressed in baculovirus expression system using Boc-Lys(acetyl)-AMC as substrate preincubated for 60 mins followed by substrate addition measured after 2 hrs by fluorescence assay
[20] = molecular target: T4, Histone deacetylase 3/Nuclear receptor corepressor 2 (HDAC3/NCoR2); assay: Inhibition of full length recombinant human C-terminal His-tagged HDAC3/N-terminal GST-tagged NCOR2 co-expressed in baculovirus expression system using Boc-Lys(acetyl)-AMC as substrate preincubated for 30 mins followed by substrate addition measured after 2 hrs by fluorescence assay

T1 sequence (Q92769 whole entry): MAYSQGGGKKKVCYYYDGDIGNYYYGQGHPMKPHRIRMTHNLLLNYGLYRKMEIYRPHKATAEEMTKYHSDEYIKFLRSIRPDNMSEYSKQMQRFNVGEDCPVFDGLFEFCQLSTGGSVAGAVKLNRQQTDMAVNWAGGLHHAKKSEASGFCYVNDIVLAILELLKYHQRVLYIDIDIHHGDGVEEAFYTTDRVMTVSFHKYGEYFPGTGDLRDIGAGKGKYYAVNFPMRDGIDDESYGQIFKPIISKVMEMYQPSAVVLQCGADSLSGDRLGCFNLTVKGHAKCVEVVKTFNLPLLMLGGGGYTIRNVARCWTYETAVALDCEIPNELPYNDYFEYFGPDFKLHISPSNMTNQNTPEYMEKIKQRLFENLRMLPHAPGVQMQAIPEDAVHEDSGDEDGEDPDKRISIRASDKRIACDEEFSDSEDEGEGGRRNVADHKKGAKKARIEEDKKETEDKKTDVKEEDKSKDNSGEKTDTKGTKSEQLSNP
T2 sequence (Q13547 whole entry): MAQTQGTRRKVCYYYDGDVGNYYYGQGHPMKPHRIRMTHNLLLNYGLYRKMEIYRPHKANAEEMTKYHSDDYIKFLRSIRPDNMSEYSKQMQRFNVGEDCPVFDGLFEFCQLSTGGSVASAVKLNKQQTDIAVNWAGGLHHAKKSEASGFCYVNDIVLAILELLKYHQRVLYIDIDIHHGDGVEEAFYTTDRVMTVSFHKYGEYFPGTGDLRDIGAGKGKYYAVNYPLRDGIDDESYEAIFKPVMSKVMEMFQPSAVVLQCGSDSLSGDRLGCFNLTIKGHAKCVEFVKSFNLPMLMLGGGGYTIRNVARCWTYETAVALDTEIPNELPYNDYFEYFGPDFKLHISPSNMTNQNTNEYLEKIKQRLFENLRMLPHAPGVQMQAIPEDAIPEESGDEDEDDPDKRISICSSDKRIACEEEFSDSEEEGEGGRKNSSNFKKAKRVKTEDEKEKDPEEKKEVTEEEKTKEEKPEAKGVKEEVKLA
T4 sequence (O15379 whole entry): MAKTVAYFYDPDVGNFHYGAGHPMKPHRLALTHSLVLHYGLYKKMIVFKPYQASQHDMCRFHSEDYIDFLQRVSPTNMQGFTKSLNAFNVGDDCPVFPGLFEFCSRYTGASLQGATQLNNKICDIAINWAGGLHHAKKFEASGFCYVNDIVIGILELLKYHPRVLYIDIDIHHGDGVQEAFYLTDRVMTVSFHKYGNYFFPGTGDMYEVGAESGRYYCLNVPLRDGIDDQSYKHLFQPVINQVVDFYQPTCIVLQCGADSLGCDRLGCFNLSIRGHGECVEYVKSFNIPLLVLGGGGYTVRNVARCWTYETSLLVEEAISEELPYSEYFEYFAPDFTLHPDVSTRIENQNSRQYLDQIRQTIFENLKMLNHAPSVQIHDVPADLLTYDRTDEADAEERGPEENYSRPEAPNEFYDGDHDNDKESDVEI
T4 sequence (Q9Y618 whole entry, further chain): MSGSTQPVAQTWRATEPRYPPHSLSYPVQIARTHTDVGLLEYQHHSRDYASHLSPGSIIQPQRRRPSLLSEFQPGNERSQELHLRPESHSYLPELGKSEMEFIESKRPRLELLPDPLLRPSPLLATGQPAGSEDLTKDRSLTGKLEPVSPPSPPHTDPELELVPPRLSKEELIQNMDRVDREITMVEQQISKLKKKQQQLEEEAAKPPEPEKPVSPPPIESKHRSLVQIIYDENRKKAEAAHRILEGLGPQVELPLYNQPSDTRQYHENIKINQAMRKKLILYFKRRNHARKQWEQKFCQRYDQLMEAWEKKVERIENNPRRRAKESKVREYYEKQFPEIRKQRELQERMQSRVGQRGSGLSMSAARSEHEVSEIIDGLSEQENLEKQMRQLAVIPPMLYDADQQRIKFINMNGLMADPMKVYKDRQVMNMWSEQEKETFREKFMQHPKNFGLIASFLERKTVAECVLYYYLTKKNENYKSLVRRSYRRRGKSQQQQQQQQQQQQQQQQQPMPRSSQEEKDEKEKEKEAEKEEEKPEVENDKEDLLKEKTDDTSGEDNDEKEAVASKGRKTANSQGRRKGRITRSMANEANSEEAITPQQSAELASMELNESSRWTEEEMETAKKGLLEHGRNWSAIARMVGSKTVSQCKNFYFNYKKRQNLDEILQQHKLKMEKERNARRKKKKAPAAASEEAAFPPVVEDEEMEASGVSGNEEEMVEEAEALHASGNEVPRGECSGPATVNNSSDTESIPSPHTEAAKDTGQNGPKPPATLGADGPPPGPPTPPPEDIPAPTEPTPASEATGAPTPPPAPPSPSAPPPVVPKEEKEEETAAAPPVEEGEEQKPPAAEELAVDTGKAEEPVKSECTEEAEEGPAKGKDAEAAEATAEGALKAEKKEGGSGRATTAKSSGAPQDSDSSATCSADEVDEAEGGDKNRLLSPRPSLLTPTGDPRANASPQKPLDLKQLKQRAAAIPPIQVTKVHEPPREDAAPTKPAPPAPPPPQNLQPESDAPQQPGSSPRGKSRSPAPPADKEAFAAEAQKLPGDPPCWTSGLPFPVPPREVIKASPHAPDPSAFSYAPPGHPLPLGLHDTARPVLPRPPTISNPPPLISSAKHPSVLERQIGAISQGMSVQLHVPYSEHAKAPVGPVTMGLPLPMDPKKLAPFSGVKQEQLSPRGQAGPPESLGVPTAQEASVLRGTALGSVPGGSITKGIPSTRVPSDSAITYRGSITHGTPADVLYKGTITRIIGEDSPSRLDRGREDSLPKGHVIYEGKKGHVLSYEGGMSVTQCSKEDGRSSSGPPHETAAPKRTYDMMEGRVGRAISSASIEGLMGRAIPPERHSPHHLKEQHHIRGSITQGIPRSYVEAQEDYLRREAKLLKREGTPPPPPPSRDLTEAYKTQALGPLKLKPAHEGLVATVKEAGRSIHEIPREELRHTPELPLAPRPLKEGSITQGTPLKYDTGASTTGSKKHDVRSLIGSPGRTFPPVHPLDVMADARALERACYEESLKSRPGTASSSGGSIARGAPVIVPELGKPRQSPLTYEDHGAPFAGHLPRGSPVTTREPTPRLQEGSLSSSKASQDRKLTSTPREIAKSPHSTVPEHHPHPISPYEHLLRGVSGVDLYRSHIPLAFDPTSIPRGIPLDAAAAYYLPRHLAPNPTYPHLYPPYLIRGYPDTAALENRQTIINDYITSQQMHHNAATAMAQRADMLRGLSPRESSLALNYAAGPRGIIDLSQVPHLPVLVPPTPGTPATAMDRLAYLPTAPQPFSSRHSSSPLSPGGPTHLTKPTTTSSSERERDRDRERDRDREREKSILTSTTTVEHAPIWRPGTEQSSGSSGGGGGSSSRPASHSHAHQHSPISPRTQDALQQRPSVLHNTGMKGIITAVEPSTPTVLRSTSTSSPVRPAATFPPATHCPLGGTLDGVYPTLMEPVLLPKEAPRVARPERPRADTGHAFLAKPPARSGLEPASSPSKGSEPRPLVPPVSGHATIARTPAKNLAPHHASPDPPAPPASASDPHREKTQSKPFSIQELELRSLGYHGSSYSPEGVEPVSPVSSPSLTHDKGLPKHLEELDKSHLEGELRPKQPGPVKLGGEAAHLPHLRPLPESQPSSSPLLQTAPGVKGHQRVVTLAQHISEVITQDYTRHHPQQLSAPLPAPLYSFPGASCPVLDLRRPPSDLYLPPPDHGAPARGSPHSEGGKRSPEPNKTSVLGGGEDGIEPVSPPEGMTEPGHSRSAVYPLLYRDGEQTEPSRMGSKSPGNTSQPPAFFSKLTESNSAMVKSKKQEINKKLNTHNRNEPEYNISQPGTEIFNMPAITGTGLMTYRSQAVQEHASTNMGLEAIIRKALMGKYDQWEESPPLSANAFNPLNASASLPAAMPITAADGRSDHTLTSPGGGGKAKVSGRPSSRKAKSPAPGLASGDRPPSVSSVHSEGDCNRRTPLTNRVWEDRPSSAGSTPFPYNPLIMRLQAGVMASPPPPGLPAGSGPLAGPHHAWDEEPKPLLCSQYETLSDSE

Row | SMILES | IC50 [7] [nM] | IC50 [9] [nM] | IC50 [12] [nM] | IC50 [13] [nM] | further results
1 | CCCNNC(=O)c1ccc(CNC(=O)[C@H](Cc2c[nH]c3ccccc23)NC(=O)c2ccc(OC)cc2)cc1 | > 100000 | 63.3 | 287 |  | IC50 [1]: 424 nM; IC50 [2]: 32.9 nM; IC50 [3]: 91.2 nM; IC50 [4]: 260 nM; IC50 [5]: 367 nM; IC50 [6]: 194 nM; IC50 [8]: 50.1 nM; inhibition [10]: Active; inhibition [11]: Active
2 | CCCCCNNC(=O)c1ccc(CNC(=O)[C@H](Cc2c[nH]c3ccccc23)NC(=O)c2ccc(OC)cc2)cc1 | > 100000 | 29.8 | 332 | 10.9 | 
3 | O=C(CCCCCCC(=O)Nc1ccccc1)NO |  |  |  |  | Activity [14]: Active
4 | CCNNC(=O)c1ccc(CNC(=O)[C@H](Cc2c[nH]c3ccccc23)NC(=O)c2ccc(OC)cc2)cc1 | 393 | 95.5 | 88.8 | 34.9 | 
5 | CCCNNC(=O)CCCCCCCNC(=O)[C@H](Cc1c[nH]c2ccccc12)NC(=O)c1ccc(OC)cc1 | > 100000 | 52.8 | 199 | 12.1 | 
6 | CCCNNC(=O)CCCCCNC(=O)[C@H](Cc1c[nH]c2ccccc12)NC(=O)c1ccc(OC)cc1 | > 100000 | 80.2 | 209 | 12.4 | 
7 | COc1ccc(C(=O)N[C@@H](Cc2c[nH]c3ccccc23)C(=O)NCc2ccc(C(=O)Nc3ccccc3N)cc2)cc1 | > 100000 |  |  |  | IC50 [1]: 348 nM; IC50 [2]: 34.5 nM; IC50 [16]: 135 nM; IC50 [3]: 99.9 nM; IC50 [4]: 169 nM; IC50 [5]: 252 nM; IC50 [6]: 121 nM; IC50 [17]: 64.9 nM; IC50 [18]: 939 nM; IC50 [8]: 49.8 nM; IC50 [19]: 184 nM; inhibition [10]: Active; IC50 [20]: 433 nM; inhibition [11]: Active
8 | COc1ccc(C(=O)N[C@@H](Cc2c[nH]c3ccccc23)C(=O)NCc2ccc(C(=O)NNc3ccccc3)cc2)cc1 | > 100000 | > 5000 | > 5000 | > 5000 | EC50 [15]: > 20000 nM

The next lines start with results.

Row | IC50 [7] [nM] | IC50 [9] [nM] | IC50 [12] [nM] | IC50 [13] [nM] | SMILES | further results
9 | > 100000 | > 5000 | > 5000 | > 5000 | COc1ccc(C(=O)N[C@@H](Cc2c[nH]c3ccccc23)C(=O)NCc2ccc(C(=O)NNC3CCCC3)cc2)cc1 | EC50 [15]: > 20000 nM
10 | > 100000 | 91.6 | 191 | 5.2 | CCCNNC(=O)CCCCCCNC(=O)[C@H](Cc1c[nH]c2ccccc12)NC(=O)c1ccc(OC)cc1 | 
11 | > 100000 | 53.7 | 193 | 16.5 | CCCCNNC(=O)c1ccc(CNC(=O)[C@H](Cc2c[nH]c3ccccc23)NC(=O)c2ccc(OC)cc2)cc1 | 
12 | > 100000 | 28.9 | 283 | 2.82 | CCCNNC(=O)/C=C/c1ccc(OC[C@H](Cc2c[nH]c3ccccc23)NC(=O)c2ccc(OC)cc2)cc1 | EC50 [15]: 243 nM
